ChEMBL document CHEMBL2069243, “Synthesis and SAR of pyridothiazole substituted pyrimidine derived HCV replication inhibitors” (Bioorg Med Chem Lett, 2012)

What was measured:
[1] = Cytotoxicity against human hepatoma cells assessed as decrease in GADPH RNA level after 3 days by Rt-PCR analysis; assay type: cell-based
[2] = Cytotoxicity against human hepatoma cells after 3 days by MTS assay; assay type: cell-based
Outline: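 MTS cell proliferation assay on replicon cells handled as in the replicon activity assay (seeded one day before, 0.5% DMSO, 10% FBS, serial dilutions), read 3 days after dosing. CC50 is the concentration giving 50% inhibition relative to vehicle-treated cells.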

[3] = test system: Hepatitis C virus; assay: Antiviral activity against Hepatitis C virus 1b con1 infected in human hepatoma cells assessed as decrease in replicon RNA level after 3 days by RT-PCR analysis; assay type: functional, organism-based, Hepacivirus hominis; details: genotype 1b Con1, 72 h
Outline: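 Con1 genotype 1b replicon cells were seeded at 5000 cells/well one day before treatment. Compound in DMSO was added (final 0.5% DMSO, 10% FBS) as 10 serial twofold dilutions in triplicate. Cells were harvested 3 days after dosing. Replicon RNA was quantified by real-time RT-PCR (Taqman), normalized to GAPDH RNA, and EC50 was calculated.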

[4] = AUC (0 to 6 hrs) in rat at 10 mg/kg, po; assay type: ADME, organism-based; set-up: time < 6 hr, dose 10 mg/kg, route oral; details: plasma
Outline: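 Rats were dosed orally at 10 mpk in 0.4% methylcellulose, n=2 per compound. Plasma was sampled at 8 time points up to 6 h, and exposure was reported as AUC0-6 h.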

[5] = Drug uptake in rat liver at 10 mg/kg, po at 6 hrs; assay type: ADME, organism-based; set-up: dose 10 mg/kg, route oral; details: read-out: Drug uptake
Outline: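 Rats were dosed orally at 10 mpk in 0.4% methylcellulose, n=2. Animals were sacrificed at 6 h, and liver was harvested and processed to measure compound concentration (liver C6 h).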

Structure (SMILES) | CC50 at 72 h [1] | CC50 at 72 h [2] | EC50 [3] | AUC(0-t) at 6 h [4] | concentration at 6 h [5]
COC(=O)CCc1nccc2sc(-c3c(C)nc(N[C@H](C)c4ccc(OC(F)(F)F)cc4)nc3N[C@@H]3C[C@H](CO)[C@@H](O)[C@H]3O)nc12 | 23 µM | 14 µM | 0.059 µM | – | –
Cc1nc(N[C@H](C)c2ccc(OC(F)(F)F)cc2)nc(N[C@@H]2C[C@H](CO)[C@@H](O)[C@H]2O)c1-c1nc2c(N)nccc2s1 | 25 µM | > 25 µM | 0.037 µM | – | –
Cc1cc2sc(-c3c(C)nc(N[C@H](C)c4ccc(OC(F)(F)F)cc4)nc3N[C@@H]3C[C@H](CO)[C@@H](O)[C@H]3O)nc2cn1 | 25 µM | > 25 µM | 0.038 µM | – | –
Cc1cc2sc(-c3c(C)nc(N[C@H](C)c4ccc(OC(F)(F)F)cc4)nc3N[C@@H]3C[C@H](CO)[C@@H](O)[C@H]3O)nc2c(C2CC2)n1 | 21 µM | 24 µM | 0.703 µM | – | –
CCc1cc2sc(-c3c(C)nc(N[C@H](C)c4ccc(OC(F)(F)F)cc4)nc3N[C@@H]3C[C@H](CO)[C@@H](O)[C@H]3O)nc2c(CC)n1 | 12 µM | 13 µM | 0.069 µM | – | –
CNc1nc(C)c(-c2nc3cnccc3s2)c(N[C@@H]2C[C@H](CO)[C@@H](O)[C@H]2O)n1 | 14 µM | 20 µM | 0.052 µM | 0.3 µM·h | –
Cc1nc(N(C)C)nc(N[C@@H]2C[C@H](CO)[C@@H](O)[C@H]2O)c1-c1nc2cnccc2s1 | 25 µM | > 25 µM | 0.557 µM | 7.5 µM·h | 1400 ng/g
Cc1nc(NCC(F)(F)F)nc(N[C@@H]2C[C@H](CO)[C@@H](O)[C@H]2O)c1-c1nc2cnccc2s1 | 25 µM | > 25 µM | 0.016 µM | – | –
Cc1nc(N)nc(N[C@@H]2C[C@H](CO)[C@@H](O)[C@H]2O)c1-c1nc2cnccc2s1 | 25 µM | 18 µM | 0.124 µM | – | –
Cc1nc(NCC2CC2)nc(N[C@@H]2C[C@H](CO)[C@@H](O)[C@H]2O)c1-c1nc2cnccc2s1 | 3 µM | 5 µM | 0.008 µM | 0.4 µM·h | 192 ng/g
CCOCCNc1nc(C)c(-c2nc3cnccc3s2)c(N[C@@H]2C[C@H](CO)[C@@H](O)[C@H]2O)n1 | 25 µM | 16 µM | 0.009 µM | 0.2 µM·h | 368 ng/g
Cc1nc(NCC2CCN(C)CC2)nc(N[C@@H]2C[C@H](CO)[C@@H](O)[C@H]2O)c1-c1nc2cnccc2s1 | 25 µM | > 25 µM | 1.68 µM | – | –
Cc1nc(NCc2ccccc2)nc(N[C@@H]2C[C@H](CO)[C@@H](O)[C@H]2O)c1-c1nc2cnccc2s1 | 25 µM | 14 µM | 0.003 µM | – | –
Cc1nc(NCc2c(F)cccc2F)nc(N[C@@H]2C[C@H](CO)[C@@H](O)[C@H]2O)c1-c1nc2cnccc2s1 | 4 µM | 10 µM | 0.001 µM | – | –
Cc1nc(NCc2ccc(OC(F)(F)F)cc2)nc(N[C@@H]2C[C@H](CO)[C@@H](O)[C@H]2O)c1-c1nc2cnccc2s1 | 25 µM | 25 µM | 0.003 µM | – | –
Cc1nc(NC(C)(C)c2ccccc2)nc(N[C@@H]2C[C@H](CO)[C@@H](O)[C@H]2O)c1-c1nc2cnccc2s1 | 25 µM | > 25 µM | 6.2 µM | – | –
Cc1ccc(C2(Nc3nc(C)c(-c4nc5cnccc5s4)c(N[C@@H]4C[C@H](CO)[C@@H](O)[C@H]4O)n3)CC2)cc1 | 25 µM | > 25 µM | 3.17 µM | – | –
Cc1nc(N[C@H](C)c2ccc(F)cc2)nc(N[C@@H]2C[C@H](CO)[C@@H](O)[C@H]2O)c1-c1nc2cnccc2s1 | 25 µM | 25 µM | 0.222 µM | – | –
Cc1nc(N[C@H](C)c2ccc(-c3cnn(C)c3)cc2)nc(N[C@@H]2C[C@H](CO)[C@@H](O)[C@H]2O)c1-c1nc2cnccc2s1 | 25 µM | 25 µM | 0.017 µM | – | –
